# Test results: ChEMBL document CHEMBL3600302, “A Ligand-Based Drug Design. Discovery of 4-Trifluoromethyl-7,8-pyranocoumarin as a Selective Inhibitor of Human Cytochrome P450 1A2” (J Med Chem, 2015); call rule not given here
# How the values were obtained:
# Cytochrome P450 1A1 [1] = molecular target: T1, Cytochrome P450 1A1 (Homo sapiens, UniProt P04798); assay: Inhibition of human microsomal CYP1A1-dependent ethoxyresorufin-O-deethylase activity by spectrofluorimetric analysis in presence of NADPH regenerating solution
# T1 sequence (P04798 whole entry): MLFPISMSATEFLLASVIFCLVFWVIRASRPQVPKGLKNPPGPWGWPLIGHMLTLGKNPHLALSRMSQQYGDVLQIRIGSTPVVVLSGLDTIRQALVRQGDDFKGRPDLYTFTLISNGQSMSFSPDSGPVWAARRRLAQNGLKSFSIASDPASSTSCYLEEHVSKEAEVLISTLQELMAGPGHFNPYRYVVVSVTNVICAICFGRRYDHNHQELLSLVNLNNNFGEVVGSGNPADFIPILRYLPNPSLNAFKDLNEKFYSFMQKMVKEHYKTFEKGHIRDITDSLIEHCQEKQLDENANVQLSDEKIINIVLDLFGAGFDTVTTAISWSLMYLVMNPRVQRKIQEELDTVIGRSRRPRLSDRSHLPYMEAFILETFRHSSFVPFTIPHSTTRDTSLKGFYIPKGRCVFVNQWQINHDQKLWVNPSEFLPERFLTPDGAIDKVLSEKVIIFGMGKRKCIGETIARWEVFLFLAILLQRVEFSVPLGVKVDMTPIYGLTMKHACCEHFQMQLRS
# In short: (§1)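 Microsomal P450 (final 5 nM) in 0.1 M potassium phosphate pH 7.6 with MgCl2 at 37 °C. Substrate final 5 µM: ethoxyresorufin for 1A1/1B1, methoxyresorufin for 1A2. […] Ki was taken as the x-intercept of Dixon plots (1/v0 vs [I]). Mean ± SD of three independent experiments. Selectivity ratios are ratios of these Ki.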
# Cytochrome P450 1A2 [2] = molecular target: T2, Cytochrome P450 1A2 (Homo sapiens, UniProt P05177); assay: Inhibition of human microsomal CYP1A2-dependent methoxyresorufin-O-demethylase activity by spectrofluorimetric analysis in presence of NADPH regenerating solution
# T2 sequence (P05177 whole entry): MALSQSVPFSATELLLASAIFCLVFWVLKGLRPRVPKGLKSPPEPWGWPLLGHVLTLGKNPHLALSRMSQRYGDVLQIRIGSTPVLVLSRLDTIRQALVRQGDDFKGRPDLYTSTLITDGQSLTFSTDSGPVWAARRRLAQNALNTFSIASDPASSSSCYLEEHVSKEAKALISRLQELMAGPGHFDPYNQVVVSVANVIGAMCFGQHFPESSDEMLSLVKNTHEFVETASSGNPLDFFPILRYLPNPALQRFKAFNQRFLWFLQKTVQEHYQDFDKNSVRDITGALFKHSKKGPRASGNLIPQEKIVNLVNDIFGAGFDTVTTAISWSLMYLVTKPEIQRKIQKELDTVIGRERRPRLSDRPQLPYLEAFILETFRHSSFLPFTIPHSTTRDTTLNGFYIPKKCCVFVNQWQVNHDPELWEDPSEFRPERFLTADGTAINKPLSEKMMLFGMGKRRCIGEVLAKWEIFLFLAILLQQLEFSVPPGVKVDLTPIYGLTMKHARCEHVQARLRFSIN
# In short: (§2)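 Microsomal P450 (final 5 nM) in 0.1 M potassium phosphate pH 7.6 with MgCl2 at 37 °C. Substrate final 5 µM: ethoxyresorufin for 1A1/1B1, methoxyresorufin for 1A2. Ki was taken as the x-intercept of Dixon plots (1/v0 vs [I]). Mean ± SD of three independent experiments. Selectivity ratios are ratios of these Ki.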
# Cytochrome P450 1B1 [3] = molecular target: T3, Cytochrome P450 1B1 (Homo sapiens, UniProt Q16678); assay: Inhibition of human microsomal CYP1B1-dependent ethoxyresorufin-O-deethylase activity by spectrofluorimetric analysis in presence of NADPH regenerating solution; in short: as §2
# T3 sequence (Q16678 whole entry): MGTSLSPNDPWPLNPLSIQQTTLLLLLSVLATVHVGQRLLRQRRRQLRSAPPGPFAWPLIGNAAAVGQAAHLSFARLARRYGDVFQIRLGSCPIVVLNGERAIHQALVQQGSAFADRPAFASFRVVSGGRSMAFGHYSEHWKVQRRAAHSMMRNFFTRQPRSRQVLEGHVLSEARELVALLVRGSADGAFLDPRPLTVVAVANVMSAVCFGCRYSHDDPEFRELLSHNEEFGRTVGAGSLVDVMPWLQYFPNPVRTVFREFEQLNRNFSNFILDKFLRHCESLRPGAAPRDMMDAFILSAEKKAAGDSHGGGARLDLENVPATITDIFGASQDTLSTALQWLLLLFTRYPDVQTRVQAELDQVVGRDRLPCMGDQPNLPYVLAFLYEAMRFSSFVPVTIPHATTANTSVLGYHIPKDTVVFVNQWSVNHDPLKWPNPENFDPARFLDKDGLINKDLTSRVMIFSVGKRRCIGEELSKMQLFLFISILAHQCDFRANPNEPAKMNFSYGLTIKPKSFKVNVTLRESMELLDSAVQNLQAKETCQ
# Homo sapiens [4] = organism: Homo sapiens; assay: Selectivity ratio of Ki for human microsomal CYP1A1 to Ki for human microsomal CYP1A2; in short: as §1
# Homo sapiens [5] = organism: Homo sapiens; assay: Selectivity ratio of Ki for human microsomal CYP1B1 to Ki for human microsomal CYP1A2; in short: as §1
# Cytochrome P450 1A2 [6] = molecular target: T2, Cytochrome P450 1A2; assay: (§3) Time-dependent inhibition of human microsomal CYP1A2-dependent methoxyresorufin-O-demethylase activity by spectrofluorimetric analysis in presence of NADPH regenerating solution
# In short: (§4)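 1A2 MROD run with NADPH at 0.0125, 0.025, 0.05 and 0.1 µM inhibitor, product monitored continuously over 6 min. Activity at different times came from first derivatives of product curves, expressed as % of control remaining. KI and limiting kinact were derived from the resulting linear plot.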
# Cytochrome P450 1A2 [7] = molecular target: T2, Cytochrome P450 1A2; assay: Inhibition of CYP1A2-dependent methoxyresorufin-O-demethylase activity in human HepG2 cells at 10^-5 M preincubated for 24 hrs followed by substrate addition measured at 10, 30, 60 mins by fluorescence assay; assay type: cell-based; conditions: hepg2, 1 h, 10 µM
# In short: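 HepG2 cells (DMEM, 10% FBS) were plated at 2 × 10^5 per well overnight. They were exposed 24 h to compound (final 10^-4 to 10^-7 M) in DMSO, with βNF 10^-5 M as positive control. Cells were PBS-washed and given medium with 5 × 10^-6 M methoxyresorufin. Resorufin fluorescence (ex 535/em 585 nm) was read at 10, 30 and 60 min. Triplicate, three independent runs, unpaired t test versus DMSO.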
# Cytochrome P450 1A1 [8] = molecular target: T1, Cytochrome P450 1A1; assay: Inhibition of human microsomal CYP1A1-dependent ethoxyresorufin-O-deethylase activity at 10 nM measured over 6 mins by spectrofluorimetric analysis in absence of NADPH regenerating solution; conditions: 0.1 h, 0.01 µM
# In short: (§5)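 Microsomal P450 in 0.1 M potassium phosphate pH 7.6 with MgCl2 and 10 nM inhibitor in DMSO, 2 mL final. Preincubated 5 min at 37 °C either with NADPH-regenerating solution, or without it, with NADPH then added at start. Reaction started with ethoxyresorufin (final 5 µM). Resorufin formation followed 6 min at 37 °C.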
# Cytochrome P450 1B1 [9] = molecular target: T3, Cytochrome P450 1B1; assay: Inhibition of human microsomal CYP1B1-dependent ethoxyresorufin-O-deethylase activity at 10 nM measured over 6 mins by spectrofluorimetric analysis in absence of NADPH regenerating solution; conditions: 0.1 h, 0.01 µM; in short: as §5
# Cytochrome P450 1A1 [10] = molecular target: T1, Cytochrome P450 1A1; assay: Inhibition of human microsomal CYP1A1-dependent ethoxyresorufin-O-deethylase activity at 10 nM preincubated for 5 mins followed by NADPH regenerating solution and substrate addition measured over 6 mins by spectrofluorimetric analysis; conditions: 0.1 h, 0.01 µM; in short: as §5
# Cytochrome P450 1B1 [11] = molecular target: T3, Cytochrome P450 1B1; assay: Inhibition of human microsomal CYP1B1-dependent ethoxyresorufin-O-deethylase activity at 10 nM preincubated for 5 mins followed by NADPH regenerating solution and substrate addition measured over 6 mins by spectrofluorimetric analysis; conditions: 0.1 h, 0.01 µM; in short: as §5
# CYP1A2 [12] = molecular target: T4, CYP1A2 (Homo sapiens, UniProt P05177); assay: as §3; conditions: human microsomal CYP1A2, probe methoxyresorufin (O-demethylation); in short: as §4
# T4 sequence (P05177 whole entry): T2 sequence (P05177 whole entry)
# Cytochrome P450 1A2 [13] = molecular target: T2, Cytochrome P450 1A2; assay: Inhibition of human microsomal CYP1A2-dependent methoxyresorufin-O-demethylase activity at 10 nM measured over 6 mins by spectrofluorimetric analysis in absence of NADPH regenerating solution; conditions: 0.1 h, 0.01 µM
# CYP1A2 [14] = molecular target: T4, CYP1A2; assay: Inhibition of human microsomal CYP1A2-dependent methoxyresorufin-O-demethylase activity at 10 nM preincubated for 5 mins followed by NADPH regenerating solution and substrate addition measured over 6 mins by spectrofluorimetric analysis relative to control; conditions: human microsomal CYP1A2, probe methoxyresorufin (O-demethylation)
Structure (SMILES),Ki (Cytochrome P450 1A1 [1]) [µM],Ki (Cytochrome P450 1A2 [2]) [µM],Ki (Cytochrome P450 1B1 [3]) [µM],Ratio Ki (Homo sapiens [4]),Ratio Ki (Homo sapiens [5]),TDI (Cytochrome P450 1A2 [6]),also measured
Cc1cc(=O)oc2c3c(ccc12)OCC=C3,110,1.51,12,73,7.9,Not Active,
O=c1cc(-c2ccccc2)oc2ccc3ccccc3c12 [BETA-NAPHTHOFLAVONE],,,,,,,inhibition (INH) (Cytochrome P450 1A2 [7]): Not Active
O=c1cc(-c2ccccc2)oc2c3c(ccc12)OCC=C3,0.27,,,,,,
O=c1cc(-c2ccccc2)c2ccc3c(c2o1)C=CCO3,25.2,1.29,5.04,20,3.9,Not Active,
O=c1cc(-c2ccccc2)oc2c1ccc1ncccc12,0.04,0.076,0.12,0.5,1.8,,
Cc1cc2c(ccc3c(C(F)(F)F)cc(=O)oc32)o1,60.7,1.35,46.8,45,35,Not Active,
Cc1cc2c(ccc3c(-c4ccccc4)c(C)c(=O)oc32)o1,11.6,3.7,22.6,3.1,6.1,Not Active,
O=c1cc(-c2ccccc2)oc2c1ccc1ccccc12 [ALPHA-NAPHTHOFLAVONE],0.045,,,,,,
Cc1cc2c(ccc3c(-c4ccccc4)cc(=O)oc32)o1,12,5.02,4.62,2.4,0.9,Not Active,
O=c1cc(-c2ccccc2)oc2c3c(cc(O)c12)OCC=C3,0.11,,0.0056,,,,
Cc1cc2c(cc(O)c3c(=O)cc(-c4ccccc4)oc32)o1,0.47,0.044,0.1,11,2.3,,"inhibition (INH) (Cytochrome P450 1A1 [8]): Not Active; inhibition (INH) (Cytochrome P450 1B1 [9]): Not Active; inhibition (INH) (Cytochrome P450 1A1 [10]): Not Active; inhibition (INH) (Cytochrome P450 1B1 [11]): Not Active; kinact (CYP1A2 [12]): 0.00433 s⁻¹; inhibition (INH) (Cytochrome P450 1A2 [13]): Active; inhibition at 0.1 h, 0.01 µM (CYP1A2 [14]): > 90%"
Cc1nc2c([nH]1)c(=O)n(C)c(=O)n2Cc1ccco1 [FURAFYLLINE],> 200,,> 200,,,,
O=c1cc(-c2ccccc2)oc2c3c(ccc12)OCO3,1.23,0.09,0.48,14,5.3,,
O=c1cc(-c2ccccc2)c2ccc3c(c2o1)OCO3,> 200,3.55,,,,Not Active,
Cc1cc(=O)oc2c1ccc1ncccc12,101,14.2,46.6,7.1,3.3,Not Active,
Cc1c(-c2ccccc2)c2ccc3c(c2oc1=O)C=CCO3,18.4,1.72,21.2,11,12,Not Active,
Cc1cc2c(ccc3c(C)cc(=O)oc32)o1,37.9,1.15,7.46,33,6.5,Not Active,
